# SIAE inh – human SIAE inhibitors, primary screen, biochemical, fluorescence polarization, FP-Rh probe, 1536-well HTS. Sialate O-acetylesterase (Homo sapiens), Q9HAT2. SIAE FP-Rh probe binding. inhibition, % at 9.66 µM. 370,000 compounds, 0.69% hits. AID 1053197, 2014;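 active means inhibition above a cutoff: mean of compounds within the control limits plus 3 SD of those, cut at about 17% in these data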;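 further: 0% = plate median of compound wells and 100% = probe without SIAE protein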
# ABHD4 inh – ABHD4 inhibitors, primary screen, biochemical, fluorescence polarization, mouse; (Lyso)-N-acylphosphatidylethanolamine lipase (Mus musculus), Q8VD66; purified mABHD4, FP-Rh probe fluorescence polarization; inhibition, % at 8.92 µM; 370,000 compounds, 0.54% hits;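 active means inhibition exceeding the mean over every tested compound plus 3 SD, cut at about 30% in these data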;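 further: 0% = plate median of compound wells and 100% = S159A mutant with DMSO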
#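 Test system: mABHD4 protein; Read-out basis: % inhibition; Incubation: 45 min + 60 min at 25 °C; Repeats: single replicate; Technique: fluorescence polarization with parallel and perpendicular emission, 525/598 nm; Compound: 8.92 µM, single dose; Benchmarks: full inhibition S159A mutant plus DMSO, zero as sample-well median.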
# PRMT1 inh – PRMT1 methyltransferase inhibitors, primary screen, biochemical, fluorescence polarization; inhibition, % at 2.79 µM; Protein arginine N-methyltransferase 1 (Homo sapiens), Q99873; recombinant PRMT1, activity-based probe fluorescence polarization; 370,000 compounds, 1.3% hits; AID 652257, 2013;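 active means inhibition above about 21% made by adding two undisclosed values, limit read from the data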
# Target sequence (Q99873 whole entry, looked up): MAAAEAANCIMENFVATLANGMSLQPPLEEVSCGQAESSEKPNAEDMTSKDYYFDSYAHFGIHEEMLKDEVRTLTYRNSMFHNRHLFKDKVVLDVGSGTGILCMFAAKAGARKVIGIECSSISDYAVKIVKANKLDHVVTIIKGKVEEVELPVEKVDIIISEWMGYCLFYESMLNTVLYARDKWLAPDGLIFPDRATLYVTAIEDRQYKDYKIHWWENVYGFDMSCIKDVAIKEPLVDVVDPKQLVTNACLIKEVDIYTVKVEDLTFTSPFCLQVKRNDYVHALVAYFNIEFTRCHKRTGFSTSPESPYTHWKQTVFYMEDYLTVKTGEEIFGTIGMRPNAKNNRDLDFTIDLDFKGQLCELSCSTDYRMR
# TCR CD3 inh – inhibitors of human TCR-CD3 interaction, primary screen, biochemical, fluorescence, TAMRA-labeled TCR probe; inhibition, % at 9.4 µM; T-cell receptor (TCR); 360,000 compounds, 0.37% hits; in the data active means inhibition above about 19%;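 further: recombinant mutant TCR 2C K166C tagged with TAMRA read by polarization; 0% = receptor in buffer alone and 100% = receptor with positive control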
# HTRA1 inh – HTRA1 serine protease inhibitors, primary screen, biochemical, fluorescence polarization, HTS; Q92743; recombinant HTRA1, FP-rhodamine activity-based probe; inhibition, % at 5.96 µM; 340,000 compounds, 0.5% hits; AID 504803, 2011; in the data active means inhibition above about 36%;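 further: 0% = enzyme with DMSO and 100% = wells lacking enzyme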
# PRMT1 inh conf – PRMT1 methyltransferase inhibitors, confirmation, biochemical, fluorescence polarization, triplicate | shares compounds with PRMT1 inh | recombinant His-PRMT1, activity-based probe fluorescence polarization | inhibition, % at 2.79 µM | 3,300 compounds, 42% hits;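 active means mean inhibition across replicates above the hit cutoff derived for the earlier primary screen, cut at about 22% in these data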
# * hit, by the source's call; x = no result shown. Most compounds without a hit are left out; they make up all but 2.7% or so of the library.
SMILES,SIAE inh,ABHD4 inh,PRMT1 inh,TCR CD3 inh,HTRA1 inh,PRMT1 inh conf
Cc1ccc(SC2CC(=O)N(c3ccc4c(c3)OCCO4)C2=O)cc1 (centres undefined),1,2,36*,2,1,26*
CC(=O)Nc1ccc(N2C(C(C)=O)=NN(c3ccccc3)C2c2cccs2)cc1 (centres undefined),10,-2,1,-1,-2,x
CCCCC(CCC(=O)Nc1cccc([N+](=O)[O-])c1)C(=O)O (centres undefined),-1,10,2,2,8,x
CN1\C(=C/C=C/C=C/C=[N+](C)C)C(C)(C)c2ccccc21,-341,-183,33*,-39,-149,43*
OCCn1c(-c2ccc3c(c2)OCO3)csc1=Nc1ccccc1,8,-2,32*,0,3,1
COc1ccc(NS(=O)(=O)N2CCCCC2)cc1,-1,-1,-1,5,0,x
COc1ccccc1N(CC(=O)Nc1cc(S(=O)(=O)N(C)C)ccc1C)S(=O)(=O)c1cccs1,6,-4,-4,5,-4,x
CCN(CC)c1ccc(/C=C(/C#N)c2nc3ccccc3[nH]2)c(OC(C)C)c1,5,21,41*,-6,20,13
CCc1c(O)nc(SCC(=O)Nc2cc(C)on2)n(-c2ccccc2)c1=O,-4,-7,53*,-4,-2,24*
O=C1CC(N2CCC(O)(c3ccc(Cl)cc3)CC2)C(=O)N1Cc1ccc(N2CCCC2=O)cc1 (centres undefined),8,4,63*,8,-2,4
Cc1cc(C)nc(SCC(=O)c2ccc([N+](=O)[O-])cc2)n1,8,3,37*,1,-6,3
COC(=O)[C@@]1(Sc2ccc(C)cc2)CC(=O)N(C(=O)c2ccccc2)[C@@H]1c1ccccc1,-3,-7,68*,6,x,77*
CCOC(=O)c1ccc(N2C(=O)CC(N3CCC(O)(c4ccc(Cl)cc4)CC3)C2=O)cc1 (centres undefined),-3,-8,50*,3,-6,17
CCNc1sc(C(=O)c2cccs2)c(N)c1C#N,-3,3,29*,-3,-3,11
Cc1cc2c(=O)n(Cc3ccco3)c(SCC(=O)NCc3ccco3)nc2s1,-2,0,58*,-7,-4,18
O=C1CCSC2=C1SCc1sccc12,9,6,5,-7,x,x
C[C@H](NS(=O)(=O)c1ccc(Cl)cc1)C(=O)OCC(=O)NCCc1ccc(S(N)(=O)=O)cc1,1,1,-2,0,2,x
CCOc1ccc(N2C(=O)CC(NCc3ccc(F)cc3)C2=O)cc1 (centres undefined),-2,-2,55*,-7,5,2
COC(=O)[C@@]1(Sc2ccccc2)CC(=O)N[C@@H]1c1ccccc1,-2,3,4,1,x,x
C#CCNC(=O)c1cc(-c2ccccc2)sc1N,-2,-4,27*,-10,x,-3
Nc1cc(=O)[nH]c(SCC(=O)Nc2cccc(Cl)c2)n1,2,-2,2,6,-4,x
Cc1[nH][nH]c(=O)c1C(c1cc(Br)ccc1O)c1c(C)[nH][nH]c1=O,6,8,-5,0,2,x
CCCOc1cccc(C2C(C(=O)c3ccco3)=C(O)C(=O)N2c2nnc(C)s2)c1 (centres undefined),2,7,32*,-6,6,10
Cc1nnc(N2C(=O)C(O)=C(C(=O)c3ccco3)C2c2ccc(F)cc2)s1 (centres undefined),1,4,40*,7,8,2
O=C(Nc1ccccc1C(F)(F)F)O[C@@H]1CC[C@@]23CCCN2C(=O)CCC[C@H]3C1,0,3,4,x,x,x
SMILES,SIAE inh,ABHD4 inh,PRMT1 inh,TCR CD3 inh,HTRA1 inh,PRMT1 inh conf
COc1ccc(NC(=O)CSc2nc3ccsc3c(=O)n2Cc2ccccn2)c(OC)c1,5,5,29*,13,-1,1
O=C(O)c1cc(Cl)c2c(c1)[C@@H]1C=CC[C@@H]1[C@H](c1ccc(S(=O)(=O)N3CCOCC3)cc1)N2,x,x,x,x,23,x
CCCCNc1ccc2c(c1)OC[C@H](CC(C)C)NS2(=O)=O,-5,-7,-4,7,x,x
CC(=O)Nc1ccc(C(=S)NCc2ccco2)cc1,-1,-2,0,9,0,x
CC1CC1C(=O)Nc1nc(-c2cccs2)c(-c2cccs2)s1 (centres undefined),-7,-2,27*,-4,-11,9
O=C(N/N=C\C=C\c1ccc([N+](=O)[O-])o1)c1cccs1,4,22,31*,9,3,5
OCCn1c(-c2ccc(F)cc2)csc1=Nc1ccccc1,8,5,42*,-5,3,0
CCOC(=O)c1sc(NNC(=O)c2ccc(C)cc2)nc1C,12,0,0,-2,11,x
COc1ccccc1NS(=O)(=O)c1cc(N)ccc1N1CCCC1,14,28,7,5,10,x
Cc1ccc(-c2csc(N)n2)s1,1,6,76*,-7,-5,28*
Nn1c(SCC(=O)N2c3ccccc3Sc3ccc(Cl)cc32)nnc1-c1n[nH]c2c1CCC2,-7,-24,-2,x,x,x
CCCCc1cc(=O)oc2cc(OC(C)C(=O)NCCN3CCOCC3)c(Cl)cc12 (centres undefined),-2,-3,2,-1,-4,x
CC(CC(=O)Nc1ccc(Cl)c(S(=O)(=O)N2CCOCC2)c1)c1ccccc1 (centres undefined),-3,-1,1,5,-6,x
CC(=O)c1ccc(-n2c(C)ccc2-c2ccccc2)cc1,1,0,33*,-3,4,2
Cc1nn2c(=O)cc(COC(=O)c3c(F)cccc3Cl)nc2s1,5,3,-1,-3,-1,x
O=C(c1cc(N2C(=O)C3C4CCC(C4)C3C2=O)ccc1Cl)N1CCN(c2ccc(F)cc2)CC1 (centres undefined),-2,3,1,-4,-2,x
O=C(CCNc1ccc(Cc2ccncc2)cc1)c1cccc([N+](=O)[O-])c1,2,3,32*,-3,0,31*
Cc1[nH]c(=O)c(C#N)c(C)c1CCC(=O)NCc1ccc(Cl)cc1,-5,3,0,-5,-3,x
Cc1cccc(NC(=O)CSc2nnc(-c3cccnc3)n2Cc2ccco2)c1C,2,3,1,x,x,x

# Compound activity deposited in PubChem BioAssay by The Scripps Research Institute Molecular Screening Center.
